Laboratory results as given in article PMC5084670 (Cancer Science, 2016).

Legend:
[1] = tested on: murine model of MB with deletion of PTCH1; conditions: cited from earlier work
GLI1 = GLI1 expression in normal skin samples by RT-PCR; format: in vivo, human
How it was run: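 Adult Asian patients with advanced solid tumors took oral test compound once daily in 28-day cycles after a 7-day single-dose run-in. Normal skin was sampled before treatment, at the end of cycle 1, and within 14 days after the last dose. RNA was extracted and analysed by RT-PCR to estimate GLI1 expression as a marker of Hh pathway activation.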

advanced solid tumors = experiment: Tumor response by RECIST version 1.0; format: in vivo, human
How it was run: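 Daily oral test compound was given in 28-day cycles to adults with advanced solid tumors who had measurable or evaluable disease. Investigators judged tumor response from CT or MRI scans according to RECIST version 1.0.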

Cc1c(C(=O)Nc2ccc(N3C[C@@H](C)O[C@@H](C)C3)nc2)cccc1-c1ccc(OC(F)(F)F)cc1 [Sonidegib]
Antitumor activity [1]: antitumor activity
Inhibition in GLI1 (normal skin, end of cycle 1 vs before treatment) (GLI1; group 1, 400 mg, four patients): 32–88%
Inhibition in GLI1 (normal skin, end of cycle 1 vs before treatment) (GLI1; group 1, 600 mg, nine patients): 73–96%
Inhibition in GLI1 (normal skin, end of cycle 1 vs before treatment) (GLI1; group 2, 400 mg, six patients): 6.8–95%
Inhibition in GLI1 (normal skin, end of cycle 1 vs before treatment) (GLI1; group 2, 600 mg, two patients): 53–83%
GLI1 expression in normal skin samples (GLI1; paired samples from 22 patients, all except one patient): decreased GLI1 expression
Stable disease (SD), number of patients (advanced solid tumors; group 1, 400 mg): 4 patients
Stable disease (SD), number of patients (advanced solid tumors; group 1, 600 mg): 1 patients
Progressive disease, patients (advanced solid tumors; group 1, 15 patients): 71%
Stable disease (SD), patients (advanced solid tumors; group 1, five patients): 24%
Complete response or partial response (advanced solid tumors; group 1 and group 2): Neither complete response nor partial response was observed
Stable disease (SD), number of patients (advanced solid tumors; group 2, 600 mg): three
Best overall response SD, patients (advanced solid tumors; group 2, 10 patients): 42%
Progressive disease, patients (advanced solid tumors; group 2, nine patients): 38%
